# From paper PMC8102310 (Cancer discovery, 2021)
# Where two headings read alike, the source gives them in different places.
# Legend:
# CP50c PDX = assay: CP50c patient-derived xenograft; format: in vivo, mouse
# Procedure, shortened: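 CP50c PDX was passaged twice in castrated mice, then fragments were grafted subcutaneously into castrated male NSG mice. Oral gavage dosing began at about 300–400 mm³, once daily, with 5% DMSO:95% methylcellulose (0.5% w/v) as vehicle or formulation. Volumes were taken every 2–3 days and grouped by 5-day intervals, n=6 per group. Growth was normalized to start, and time to 300% of starting volume served as the surrogate survival endpoint.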
# 22Rv1 cells [1] = assay: AR and C-MYC signaling; format: cell-based
# 22Rv1 = assay: Cell proliferation; format: cell-based
# 22Rv1 cells [2] = assay: Chromatin immunoprecipitation of CBP, p300 and AR-FL at AR binding sites; format: cell-based; settings: 500nM, 10nM dihydrotestosterone
# BRD4 bromodomain = BRD4 bromodomain (Homo sapiens, UniProt O60885); format: cell-based
# LNCaP-Bic mouse = LNCaP-Bic mouse xenograft; format: in vivo
# LNCaP95 = assay: Cell proliferation; format: cell-based; settings: LNCaP-95, read-out: growth inhibition IC50
# [3] = test system: AR negative, hormone independent, cell lines; assay: Cell proliferation; format: cell-based; settings: read-out: growth inhibition IC50
# [4] = test system: 44 receptors, enzymes and ion channels; assay: Safety screen of 44 receptors, enzymes and ion channels; format: biochemical; settings: at 10 μM
# 97 kinases = assay: Screen of 97 kinases; format: biochemical; settings: at 10 μM
# BRD2, 3, 4, 9 and WDR9 = assay: Bromoscan assay of 32 bromodomains; settings: at 1 μM; minimal binding
# patients with mCRPC = assay: First in human phase I trial; format: in vivo
# LNCaP95 cells = assay: AR and C-MYC signaling; format: cell-based
# [5] = test system: JQ1 resistant 22Rv1 cells; assay: Cell proliferation in JQ1 resistant cells; format: cell-based; settings: for resistance, resistant vs parental: JQ1 resistant 22Rv1 cells
# Procedure, shortened: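 For resistance, 22Rv1 cells were cultured for 6 months in escalating BET inhibitor (30 nM up to 500 nM) or in 0.1% DMSO vehicle. Dose was raised only when morphology, viability and growth were good and after at least two passages at the prior dose. Parental (vehicle-cultured) and resistant cells were then compared for proliferation IC50.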
# C4–2 cells = assay: Chromatin immunoprecipitation of CBP, p300 and AR-FL at AR binding sites; format: cell-based; settings: 500nM, 10nM dihydrotestosterone
# 22Rv1 mouse xenografts = assay: 22Rv1 mouse xenograft; format: in vivo
# VCaP = assay: Cell proliferation; format: cell-based; settings: Homo sapiens, read-out: growth inhibition IC50
# [6] = test system: androgen-dependent and castration resistant prostate cancer cell lines; settings: ref [35], [54]; cited from earlier work
molecule,measurement,setting,value
CO[C@H]1CC[C@H](n2c([C@@H]3CCCC(=O)N3c3ccc(F)c(F)c3)nc3cc(-c4c(C)noc4C)ccc32)CC1 [CCS1477],median time to 300% growth,"CP50c PDX; 20 mg/kg once-daily, vehicle 38",56 days
same,survival (time to 300% growth),CP50c PDX; oral 20 mg/kg QD vs vehicle,significantly (p=<0.001) prolonged survival
same,tumor growth,CP50c PDX; oral 20 mg/kg QD vs vehicle,significantly (p=0.02) reduced tumor growth
same,C-MYC protein expression,22Rv1 cells [1]; 22Rv1,reduced
same,"expression of AR regulated genes (KLK2, KLK3 and TMPRSS2)",22Rv1 cells [1]; 48-hours,reduced
same,IC50,"22Rv1; Homo sapiens, 22Rv1, read-out: growth inhibition IC50, 22Rv1",< 100 nM
same,IC50,"22Rv1; read-out: growth inhibition IC50, 22Rv1",96 nM
same,"recruitment of CBP, p300 and AR-FL to AR binding sites",22Rv1 cells [2],"reduced the recruitment of CBP, p300 and AR-FL"
same,IC50,BRD4 bromodomain,1060 nM
same,tumor growth compared to enzalutamide,LNCaP-Bic mouse,significantly (p=<0.001) reduced tumor growth
same,IC50,LNCaP95,< 100 nM
same,IC50,[3],> 1000 nM
same,biochemical inhibitory activity in safety screen,[4],no biochemical inhibitory activity
same,biochemical inhibitory activity,97 kinases,no biochemical inhibitory activity
same,"binding, % of control","BRD2, 3, 4, 9 and WDR9",14–33 % of control
same,plasma KLK3,"patients with mCRPC; Patient 1, 50 mg BD 3-days-on-and-4 days-off",initial fall in plasma KLK3 which then stabilized
same,biopsy protein expression post-dose vs pre-dose (IHC),"patients with mCRPC; Patient 1, 50 mg BD, 4-hours post dose",reduction in AR-V7 and C-MYC protein expression
same,biopsy protein expression post-dose vs pre-dose (IHC),"patients with mCRPC; Patient 2, 25 mg BD, 3-hours post dose",reduction in C-MYC and Ki67 protein expression
same,"expression of AR regulated genes (KLK2, KLK3 and TMPRSS2)",LNCaP95 cells; 48-hours,reduced
same,C-MYC protein expression,LNCaP95 cells; LNCaP95,reduced
same,sensitivity of JQ1 resistant 22Rv1 cells to treatment,[5]; compared with parental,more sensitive
same,"recruitment of CBP, p300 and AR-FL to AR binding sites",C4–2 cells,"reduced the recruitment of CBP, p300 and AR-FL"
same,most effective tolerated dose,22Rv1 mouse xenografts; 22Rv1 xenograft,20 mg/kg
same,concentration of CCS1477 in plasma and tumor,22Rv1 mouse xenografts; 24-hours after the last dose,undetectable
same,"AR-FL, AR-V7 and C-MYC protein expression in tumors","22Rv1 mouse xenografts; after 7-days of treatment, all doses tested",reduced
same,plasma KLK3 concentrations,22Rv1 mouse xenografts; all doses,decrease
same,levels of CCS1477 in plasma or tumor,22Rv1 mouse xenografts; day 52,no detectable levels
same,tolerability,"22Rv1 mouse xenografts; mouse, in vivo",well tolerated with no change in body weight or condition of the animals
same,tumor growth,"22Rv1 mouse xenografts; oral, 10mg/kg QD, 20 mg/kg QD, 30 mg/kg QOD, vs vehicle",significantly (p=<0.001) impacted tumor growth
same,tumor growth inhibition after treatment stopped at 28-days,22Rv1 mouse xenografts; treatment stopped after 28-days,sustained until day 52
same,IC50,VCaP,< 100 nM
Cc1sc2c(c1C)C(c1ccc(Cl)cc1)=N[C@@H](CC(=O)OC(C)(C)C)c1nnc(C)n1-2 [JQ1],IC50,"22Rv1; read-out: IC50 in parental 22Rv1 cells, parental cells, vehicle cultured",60 nM
same,"resistance, resistant vs parental",[5],> 100 fold
same,IC50,"[5]; read-out: IC50 in JQ1 resistant 22Rv1 cells, resistant cells",7300 nM
I-BET151,"resistance, resistant vs parental",[5],> 100 fold
CNC(=O)Nc1ccc2c(c1)CC[C@@]21OC(=O)N(CC(=O)N(Cc2ccc(F)cc2)[C@@H](C)C(F)(F)F)C1=O [A-485],cell death,[6],induce cell death
CC1=NN(c2ccc(C(=O)O)cc2)C(=O)/C1=C\c1ccc(-c2cc(C)c(C)cc2[N+](=O)[O-])o1 [C646],cell death,[6],induce cell death
Cc1sc2c(c1C)C(c1ccc(Cl)cc1)=N[C@@H](CC(=O)Nc1ccc(O)cc1)c1nnc(C)n1-2 [OTX-015],"resistance, resistant vs parental",[5],> 100 fold
